In PMC9070076 (RSC Advances, 2019):

Legend:
[1] = Multicomponent pharmacokinetics in rat plasma after single i.v. EBI; assay type: in vivo, Sprague-Dawley rats; details: Sprague-Dawley, iv, n = 6
[2] = tested on: isoprenaline-induced myocardial infarction (MI) in mice; assay type: in vivo, Kunming mice; details: 30 mg kg^-1 i.v. for 7 days, seventh day
Method in brief: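 Kunming mice (about 8 weeks, 20–30 g) were randomised into groups of n = 8 and given test compound i.v. for 7 days in 0.5% NaHCO₃:propylene glycol:saline (17:2:81). Isoprenaline chloride 5 mg kg⁻¹ i.p. was given days 4–5 to all groups except control. Lead II ECG ST elevation was recorded under pentobarbital. Day-7 orbital serum was taken for CK, and left-ventricle H&E sections were read at 200×. Single-tailed t test.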

[3] = 0.72 mL kg^-1, AUC0–t, Low dosage: 0.72 mL kg^-1 of 10 times concentrated EBI
[4] = 0.72 mL kg^-1, Cl, Low dosage: 0.72 mL kg^-1 of 10 times concentrated EBI
[5] = 0.72 mL kg^-1, MRT0–t, Low dosage: 0.72 mL kg^-1 of 10 times concentrated EBI
[6] = 0.72 mL kg^-1, Vd, Low dosage: 0.72 mL kg^-1 of 10 times concentrated EBI
[7] = 0.72 mL kg^-1, t 1/2, Low dosage: 0.72 mL kg^-1 of 10 times concentrated EBI
[8] = 3.6 mL kg^-1, AUC0–t, High dosage: 3.6 mL kg^-1 of 10 times concentrated EBI
[9] = 3.6 mL kg^-1, Cl, High dosage: 3.6 mL kg^-1 of 10 times concentrated EBI
[10] = 3.6 mL kg^-1, MRT0–t, High dosage: 3.6 mL kg^-1 of 10 times concentrated EBI
[11] = 3.6 mL kg^-1, Vd, High dosage: 3.6 mL kg^-1 of 10 times concentrated EBI
[12] = 3.6 mL kg^-1, t 1/2, High dosage: 3.6 mL kg^-1 of 10 times concentrated EBI

AUC(0-t) [1, 3] | clearance [1, 4] | MRT last [1, 5] | Vd [1, 6] | half-life [1, 7] | AUC(0-t) [1, 8] | clearance [1, 9] | MRT last [1, 10] | Vd [1, 11] | half-life [1, 12] | SMILES | ST segment elevation (ECG) ([2]; P < 0.05 vs. model group) | serum creatine kinase (CK) activity ([2]; P < 0.05 vs. model group) | heart histopathology (H&E staining) ([2]; left ventricle sections)
75.2 ± 43.8 ng·h/mL | 8 mL/min | 8.4 ± 2.4 min | 0.16 ± 0.07 L | 13.8 ± 1.8 min | 393 ± 145 ng·h/mL | 6.83 mL/min | 12 ± 4.2 min | 0.13 ± 0.06 L | 13.2 ± 4.2 min | O=C(O)/C=C/c1ccc(O)c(O)c1 [Caffeic acid, caffeic acid] |  |  | 
1510 ± 574 ng·h/mL | 8.5 mL/min | 23.4 ± 5.4 min | 0.9 ± 0.54 L | 74.4 ± 38.4 min | 6860 ± 989 ng·h/mL | 7.5 mL/min | 27 ± 6 min | 1.63 ± 0.65 L | 151 ± 57 min | O=C(O)[C@H]1O[C@@H](Oc2cc3oc(-c4ccc(O)cc4)cc(=O)c3c(O)c2O)[C@H](O)[C@@H](O)[C@@H]1O [Scutellarin, scutellarin] | seldom occurred | significantly decreased | mild edema, inflammatory infiltration and loss of striations in heart tissue
